High-throughput results from PubChem BioAssay.
The list is not random: actives were taken first. Their share in the collection is about 4.3%.
MC4R ag barr – agonists of human melanocortin 4 receptor (MC4R) beta-arrestin | P32245 | U2OS MC4R beta-arrestin complementation, luminescence; percent of melanotan II response, DMSO zero | activation, % at 8.9 µM | actives 0.98% (n = 360,000) | AID 540308;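 active = activation above a per-plate cutoff, the mean activation of sample wells on that plate plus 3 SD, cut at about 8% in these data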
Target sequence (P32245 whole entry, looked up): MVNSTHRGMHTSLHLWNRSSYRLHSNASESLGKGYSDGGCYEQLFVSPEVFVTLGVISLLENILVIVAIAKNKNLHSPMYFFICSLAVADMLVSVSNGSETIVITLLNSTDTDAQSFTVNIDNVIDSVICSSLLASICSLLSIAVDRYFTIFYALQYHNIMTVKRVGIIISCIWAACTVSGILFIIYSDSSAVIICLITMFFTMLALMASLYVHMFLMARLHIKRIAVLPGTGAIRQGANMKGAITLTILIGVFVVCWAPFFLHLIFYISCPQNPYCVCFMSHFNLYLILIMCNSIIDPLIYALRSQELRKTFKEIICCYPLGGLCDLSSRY
Beta2AR agonist – human beta-2 adrenergic receptor agonism by FAP. AID 504454. actives 0.43% (n = 340,000). response, % (test concentration not listed). Am2.2-beta2AR cells, FAP receptor internalization, flow cytometry. P07550;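 active = response above a set limit, near 3 SD of response in nonfluorescent compounds, cut at about 42% in these data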
MC4R antagonist – antagonists of human melanocortin 4 receptor (MC4R); inhibition, % at 6.5 µM; actives 0.48% (n = 360,000); MC4R-expressing cells, MTII-stimulated cAMP, LANCE TR-FRET; P32245;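 active = inhibition above its plate's cutoff, the mean of tested wells on that plate plus 3 SD, cut at about 29% in these data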
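system = U2OS cells with stable human MC4R expression | also added = Melanotan II challenge after compound preincubation | dosing = one concentration, 6.5 µM nominal | incubation = compound 30 min, challenge 1 h, detection 1 h | measured by = TR-FRET with Eu-cAMP and labeled anti-cAMP, 671 nm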
TAAR1 antag – human TAAR1 antagonism; Q96RJ0; CHO RD-HGA16 TAAR1, Fluo-8 calcium fluorescence, antagonist; inhibition, % at 3 µM; actives 1.5% (n = 360,000);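 active = inhibition above a per-plate cutoff, the mean inhibition of test compounds on that plate plus 3 SD, cut at about 49% in these data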
Target sequence (Q96RJ0 whole entry, looked up): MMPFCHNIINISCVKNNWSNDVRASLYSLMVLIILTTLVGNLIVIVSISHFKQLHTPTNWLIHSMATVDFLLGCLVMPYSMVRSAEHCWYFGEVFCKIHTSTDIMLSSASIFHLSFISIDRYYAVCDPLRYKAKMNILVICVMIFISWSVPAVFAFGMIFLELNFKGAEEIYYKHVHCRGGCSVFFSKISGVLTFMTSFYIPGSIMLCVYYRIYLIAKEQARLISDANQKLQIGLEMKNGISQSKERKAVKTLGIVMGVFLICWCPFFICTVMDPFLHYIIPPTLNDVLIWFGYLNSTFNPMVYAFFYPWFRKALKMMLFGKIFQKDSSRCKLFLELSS
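Assay system: CHO-derived RD-HGA16 cells stably expressing human TAAR1 plus Gα16. Timing: 140 s kinetic read after compound, 140 s after agonist. Technique: kinetic Fluo-8 calcium fluorescence measurement. Measure: % inhibition of agonist calcium response.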
TAAR1 ag – agonists of human TAAR1 | Q96RJ0 | CHO RD-HGA16 TAAR1, Fluo-8 calcium fluorescence; vehicle wells 0%, saturating PEA agonist 100% | activation, % at 3 µM | actives 0.99% (n = 360,000) | AID 624467;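 active = activation above the mean activation of all test compounds in the run plus 3 SD, cut at about 38% in these data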
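Repeats: no replicates (n 1) | Material: CHO-derived RD-HGA16 cells with stable Gα16 and human TAAR1 | Technique: Kinetic Fluo-8 calcium fluorescence | Schedule: 17-24 h seeding, 75 min 37 °C dye, 30 min RT | Evaluation: % activation from peak over basal fluorescence ratio, DMSO-to-PEA scaled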
HTR2A ag – mouse HTR2A agonism via beta-arrestin recruitment | CHO-K1 mHTR2A beta-arrestin complementation, luminescence; percent of 30 µM serotonin response | P35363 | activation, % at 7.6 µM | actives 0.66% (n = 360,000);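 active = activation above a run cutoff, the mean activation of all tested compounds plus 3 SD, cut at about 14% in these data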
U2OS cAMP counter – nonselective cAMP signaling inhibitor, MC4R antagonist counter-screen. shares compounds with MC4R antagonist. parental U2OS, forskolin cAMP, LANCE TR-FRET. inhibition, % at 6.5 µM. actives 26% (n = 1,600);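 active = mean inhibition over triplicates above the low-control well mean plus 3 SD, set per campaign, cut at about 13% in these data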;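 note: signal is single emission at 671 nm which falls as cellular cAMP rises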
MC4R cAMP antag – human MC4R cAMP antagonism confirmation; actives 27% (n = 1,600); shares compounds with MC4R antagonist; AID 602195; inhibition, % at 6.5 µM; MC4R-expressing cells, MTII-stimulated cAMP, TR-FRET; in the data active = inhibition above about 29%
Hits are given with their value; . = inactive; / = no result given.

SMILES	MC4R ag barr	Beta2AR agonist	MC4R antagonist	TAAR1 antag	TAAR1 ag	HTR2A ag	U2OS cAMP counter	MC4R cAMP antag
CC(C)CNC(=O)C1(C)CCCCCN1Cc1ccccc1-c1ccccc1 (centres undefined)	.	/	.	.	.	.	/	/
O=C(CSCc1c(F)cccc1Cl)NNC(=S)NC1CCCCC1	.	.	.	.	.	.	/	/
COc1ccc(OCc2cc(C(=O)NC3CCOC(C)(C)C3)no2)c2ccccc12 (centres undefined)	.	.	.	.	.	.	/	/
Cc1cc2nc[nH]c2cc1[N+](=O)[O-]	.	.	28.7	.	.	.	.	.
O=C(O)C1CC(Br)C(Br)CC1C(=O)O (centres undefined)	.	/	.	.	.	.	/	/
CCOC(=O)CSc1nc2c(sc(=S)n2-c2ccc(CC)cc2)c(=O)[nH]1	.	.	31	.	.	.	.	.
Cc1csc(CN(C)C(=O)CC2C(=O)NCCN2Cc2ccc(-c3ccccc3)cc2)n1 (centres undefined)	.	.	29	.	.	.	.	.
COc1ccccc1CNC(=O)c1oc2ccc(S(=O)(=O)N3CCCC3)cc2c1C	.	.	29	/	/	.	.	.
O=C(Nc1cccc(S(=O)(=O)NC2=NCCC2)c1)c1cn(-c2ccccc2)nc1-c1ccc(F)cc1	.	.	29	.	.	.	.	.
O=C(COC(=O)c1cc[n+]([O-])cc1)NC(=O)c1ccc(OC(F)F)cc1	.	.	.	.	.	.	/	/
Cc1cccc(-n2ccc(=O)c(C(=O)Nc3ccc(S(=O)(=O)Nc4nccs4)cc3)n2)c1	.	.	.	.	.	.	/	/
COc1ccccc1CNC(=O)COC(=O)c1ccccc1-c1ccccc1	.	.	.	.	.	.	/	/
O=C(NCCc1csc(-c2ccccc2)n1)c1c(F)cccc1Cl	.	.	31	.	.	.	.	.
COc1ccc(CNC(=O)c2oc3ccc(S(=O)(=O)N4CCOCC4)cc3c2C)cc1	.	.	32	51	.	.	.	.
CC(C)Oc1ccc(F)cc1-c1cc(C(=O)N2CCc3ccccc3C2)[nH]n1	.	/	.	.	.	.	/	/
Cc1nnc(NC(=O)C2CC(=O)N(C(C)c3ccccc3)C2)s1 (centres undefined)	.	.	.	.	.	.	/	/
Cc1cc(C(=O)O)ccc1-c1ccc(/C=C2\NC(=O)N(Cc3ccccc3Cl)C2=O)o1	.	.	36.9	/	/	.	.	.
CCCCOc1c(Br)cc(/C=C2\N=C(C)OC2=O)cc1OCC	.	.	33	.	.	.	.	.
CCSC1=C(C#N)C(CC(C)C)C2=C(CCCC2=O)N1 (centres undefined)	.	.	34.1	.	.	.	.	.
O=C(OCc1ccccc1F)c1cnc(Cl)c(Cl)c1	.	.	40	.	.	.	25	38
O=C(c1cn(-c2ccccc2)nc1-c1cccs1)N1CCN(c2ccccc2)CC1	.	.	.	/	/	.	/	/
O=C(NNC(=O)c1cc(-c2ccncc2)nc2ccccc12)Nc1ccc(F)cc1	.	.	.	.	.	.	/	/
c1ccc(Nc2nnc(-c3ccc4c(c3)OCO4)o2)cc1	/	/	/	.	.	/	/	/
C#CCn1c(=NC(=O)c2cc(Cl)sc2Cl)sc2cc(S(N)(=O)=O)ccc21	.	.	.	.	.	.	/	/
C=C1CC2(OC1=O)c1ccccc1CCc1ccccc12	.	.	31.6	.	.	.	38.6	.
SMILES	MC4R ag barr	Beta2AR agonist	MC4R antagonist	TAAR1 antag	TAAR1 ag	HTR2A ag	U2OS cAMP counter	MC4R cAMP antag
O=C(Nc1ccc(-c2csc(Nc3ccc(Cl)cc3)n2)cc1)c1cccc(C(F)(F)F)c1	/	/	/	.	.	/	/	/
CCC(=O)Nc1cccc(C(=O)/C=C/c2cccs2)c1	.	.	.	.	.	.	/	/
CCc1ccc(NC(=O)C(=O)NCCN2CCN(S(=O)(=O)c3ccccc3)CC2)cc1	.	.	32	.	.	.	.	.
C/C(=N/NS(=O)(=O)c1ccc(C)cc1)c1c(O)c2ccccc2oc1=O	.	.	.	.	.	.	/	/
O=C(O)c1ccc2c(c1)SC1=NS(=O)(=O)CCN12	.	.	28.9	.	.	.	20.3	.
O=C(O)Cn1nncc1-c1ccc(C(F)(F)F)cc1	.	/	.	.	.	.	/	/
COCc1[nH]nc2c1C(c1ccc(C)cc1)N(Cc1ccccc1)C2=O (centres undefined)	/	/	/	.	.	/	/	/
C[C@H](CO)N1C[C@H](C)[C@@H](CN(C)C(=O)NC2CCCCC2)Oc2c(NC(=O)Nc3ccc(C(F)(F)F)cc3)cccc2C1=O	.	.	30	.	.	.	.	.
O=C(NCC1CCOCC1)C1Cc2c(-c3ccccc3Oc3ccccc3)ccnc2O1 (centres undefined)	.	/	.	.	.	.	/	/
COc1ccc(NC(=O)c2cc(C3CCCCN3C(=O)c3cccs3)on2)c(C)c1 (centres undefined)	.	/	.	.	.	.	/	/
CCOc1cccc(/C=C(/C#N)c2nc3ccccc3[nH]2)c1OCC(=O)O	.	.	.	.	.	.	/	/
CCOc1ccc(N2C(=O)C3C(c4ccccc4F)NN(C(=O)c4ccc(C)cc4)C3C2=O)cc1 (centres undefined)	.	.	30.5	.	.	.	.	.
N#Cc1ccc(/C=C/C(=O)c2ccco2)cc1	.	.	30.8	.	.	.	.	.
Cc1ccc(O)c(NC(=O)c2noc3c2CCCCC3)c1	.	.	30.8	.	.	.	.	.
O=C(COC(=O)C12CC3CC(CC(Br)(C3)C1)C2)N1CCOCC1	.	.	.	.	.	.	/	/
